# The list is not random: actives were taken first. Their share in the collection is about 9.4%.
# Mdm2-MdmX inh = inhibitors of human Mdm2/MdmX interaction; O15151+Q00987; SaOS-2 split-luciferase Mdm2/MdmX complementation, luminescence; inhibition, % at 8 µM; 3% of 330,000 active;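 active = inhibition of at least 50% at 8 µM in the primary screen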
# Lmaj promast = Leishmania major promastigote growth inhibition | Leishmania major promastigotes, resazurin fluorescence viability | inhibition, % at 10 µM | 9% of 200,000 active; in the data active = inhibition above about 50%;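 also: promastigotes grown with compound for 44 hours at 28 °C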
# CSC inhib = cancer stem cell inhibition | cancer stem cell-like cells viability, luminescence | inhibition, % at 7.5 µM | 1.1% of 300,000 active | AID 2717; in the data active = inhibition above about 75%; tested in HMLE shEcad cells
# SKKanGAS inh = blocks kanamycin growth of S. pyogenes SKKanGAS strain; BacTiter-Glo, 6 h; inhibition, % at 7.5 µM; 1.3% of 300,000 active;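 active = mean replicate score, as percent of positive control median, at least 50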;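 also: strain carries kanamycin resistance gene driven by streptokinase promoter and grows in 40 µg/ml kanamycin; loss of luminescence reflects streptokinase promoter inhibition or plain growth inhibition; 0% = median of DMSO wells and 100% = positive control at its reference dose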
# Beta apoptosis = beta cell apoptosis inhibition. INS-1E cytokine-induced death, ATP luminescence, 48 h; percent of positive-control rescue, neutral wells zero. protection from apoptosis, % (no concentration beside the values). 0.8% of 300,000 active. AID 435005;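 active = Every replicate reaches about 75%, or at least half do and their mean reaches it too, limit read from the data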;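 also: 0% = cytokine-treated negative control wells and 100% = positive control rescue; higher means more ATP so stronger rescue from cytokine killing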
# T cruzi repl = T. cruzi replication inhibition; T. cruzi beta-gal in NIH3T3, luminescence, 90 h; inhibition, % (no concentration beside the values); 1.4% of 300,000 active; AID 1885;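 active = mean inhibition across valid replicates above about 55%, limit read from the data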;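 also: signal also drops with host cell toxicity which is not excluded here; 0% = plate median of DMSO wells and 100% = zero luminescence signal; higher percent means less beta-gal luminescence so fewer parasites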
#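 System: mouse NIH/3T3 fibroblasts infected with β-gal-expressing T. cruzi Tulahuen C4 / Input: NIH/3T3 cells, 5,000 per well / Buffer or medium: Low-serum DMEM with 2% FBS / Probe or stimulus: 5000 reporter trypomastigotes per well / Schedule: ≥90 h infection period, 3 h prior cell attachment / Measured by: GalScreen luminescence, 60 min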
# An asterisk follows results filed as active; . = no result shown.
SMILES,Mdm2-MdmX inh,Lmaj promast,CSC inhib,SKKanGAS inh,Beta apoptosis,T cruzi repl
O=C(/C=C/c1cccc([N+](=O)[O-])c1)OCC1CCCO1 (stereo unspecified),4.1,.,-3.8,2.6,-10.7,-18.5
c1ccc2nc3c(cc2c1)CCCCC3,-5.3,.,-13.2,-3.8,-4.6,-13.3
Cn1c(=O)c2c(nc(CN3CCc4ccccc4C3)n2CCc2ccccc2)n(C)c1=O,.,30.0,.,.,.,.
Cc1cc(C(=O)CSc2nnnn2-c2ccc(O)cc2)c(C)n1Cc1ccc2c(c1)OCO2,49.3,16.9,-13.3,20.4,2.4,47.6
CCC1=Nc2cc(C(=O)NCC3CCCO3)ccc2Sc2ccc(Br)cc21 (stereo unspecified),43.2,-1.2,49.0,5.4,19.8,33.1
O=C(CN1C(=O)/C(=C/c2cccc(Cl)c2)SC1=S)NC1C=CS(=O)(=O)C1 (stereo unspecified),8.1,.,13.3,2.2,-0.5,6.9
O=C(Nc1ccccc1)C1=C[C@H](c2ccc3c(c2)OCO3)C[C@H](OCc2ccc(CO)cc2)O1,15.2,11.6,-7.8,18.9,-0.7,2.2
COc1ccc(S(=O)(=O)NC2CCCC2)cc1C(N)=O,17.7,.,-0.9,0.1,-7.6,-2.8
COc1ccc(NS(=O)(=O)c2ccc(C)c(C(=O)N3CCCCCCC3)c2)cc1,13.5,.,2.8,-11.9,-1.4,2.9
COc1ccc(C(c2nnnn2CCc2ccccc2)N2CCN(C3CCCC3)CC2)cc1 (stereo unspecified),27.9,98.9*,39.3,0.6,.,-24.9
CSc1ccc(CN2CCN(Cc3ccccc3)C(CCO)C2)cc1 (stereo unspecified),9.5,74.2*,-7.7,-3.9,1.8,19.7
CC(C)(C)NC(=O)c1cccc(NC(=O)Cc2cccs2)c1,-8.0,-0.1,-4.5,-10.6,-0.5,-23.6
Oc1ccc(/C=N/n2c3ccccc3c3ccccc32)cc1,21.2,1.9,48.7,70.9*,-2.1,3.4
Cc1ccc(S(=O)(=O)CCc2nnc(NC(=O)c3ccccn3)s2)cc1,10.1,82.0*,7.5,-0.3,1.4,-31.4
CCC(=O)N1CCCC(C(=O)c2ccc(-c3ccccc3)cc2)C1 (stereo unspecified),-12.4,.,-6.2,12.3,.,-6.0
COc1ccccc1C(=O)NC(=O)COC(=O)c1ccc(Br)o1,10.4,.,.,.,.,.
Cc1ccc(-n2nc3c(c2NC(=O)c2ccc4c(c2)OCO4)CS(=O)C3)cc1 (stereo unspecified),10.7,-3.0,-13.5,-1.2,-5.5,0.5
Cc1ccc(C)c(-c2nnc(NC(=O)COc3ccccc3)o2)c1,22.0,.,.,104.9*,-2.3,-9.2
Cn1c(=O)c2sccc2n2c(CCCC(=O)N3CCCCC3)nnc12,1.7,.,-4.8,-2.6,0.7,-13.9
C=CCNCCCCOc1ccc(Br)cc1C,22.3,98.6*,.,0.8,-6.4,52.0
Cn1cnc(NCc2ccccc2)c1[N+](=O)[O-],18.5,.,-5.2,5.9,-0.1,-15.3
O=C(Cn1ccnc1)c1ccc(Cl)cc1,22.3,.,1.1,-1.3,0.2,59.0*
CN(c1cccc(Cl)c1)S(=O)(=O)c1cccc(C(=O)Nc2ccc3c(c2)CCC3)c1,18.5,94.5*,6.2,13.6,-2.6,-12.8
O=C(Cc1ccccc1)Nc1ccc(NC(=O)c2cccs2)c(Cl)c1,-31.5,-5.4,15.0,2.2,6.9,-8.3
CN(C)CCCN(C(=O)COc1ccc(Cl)cc1)c1nc2cc3c(cc2s1)OCCO3,6.3,.,-7.3,1.0,.,57.1*
SMILES,Mdm2-MdmX inh,Lmaj promast,CSC inhib,SKKanGAS inh,Beta apoptosis,T cruzi repl
CCOC(=O)C1(CCCc2ccccc2)CCN(Cc2nccn2CC)CC1,6.0,74.6*,35.1,-6.5,13.2,31.5
Cc1ccccc1-n1nc2c(c1NC(=O)/C=C\c1ccc3c(c1)OCO3)CSC2,22.1,68.0*,4.1,3.3,.,6.6
CC(=O)Nc1ccccc1NC(=O)C/C(C)=N/NC(=O)C(=O)N1CCCCC1,11.0,.,.,-4.8,-1.6,-10.0
O=C(COc1ccc2c3c(c(=O)oc2c1)CCC3)NC(Cc1ccc(Cl)cc1)C(=O)O (stereo unspecified),27.5,.,15.3,-0.1,-5.2,2.4
CC1CC(C)(C)NC(=S)N1CC(=O)N1CCN(Cc2ccc3c(c2)OCO3)CC1 (stereo unspecified),-3.2,-5.1,7.5,-2.0,0.5,-1.7
CCn1ccnc1CN1CCc2c([nH]c3ccccc23)C1C(C)(C)C (stereo unspecified),14.1,52.4*,17.9,39.9,5.4,9.8
Fc1ccccc1COc1ccccc1/C=N/Nc1nc(N2CCCC2)nc(N2CCCC2)n1,-4.6,50.1*,11.9,9.0,1.5,4.3
Cc1ccc(C)c(NC(=O)CSc2nc(C)cs2)c1,-22.0,.,.,.,7.4,.
Brc1ccc(Oc2ncc(CN3CCOCC3)s2)cc1,-28.6,90.5*,-4.8,4.7,-4.5,-0.3
FC(F)(F)c1nc(N2CCN(c3ccccc3)CC2)nc2c1CCCCC2,21.6,2.2,64.8,68.4*,16.3,6.8
c1ccc(-c2ccccc2OCCOCCN2CCNCC2)cc1,-23.4,82.2*,39.0,3.6,1.5,3.5
O=C(NCCCc1ccccc1)c1ccc([N+](=O)[O-])cc1Cl,5.6,.,-7.0,4.4,-3.8,13.2
CCOC(=O)[C@@H]1[C@H]2COc3ccccc3[C@H]2N2C(=O)N(c3ccccc3)C(=O)[C@]12C,2.4,.,-11.3,4.6,-10.0,9.8
COc1cccc(CNC(=O)c2ccc3c(c2)N(C)CCS3)c1OC,12.4,.,-0.1,-5.2,0.0,7.4
CC(SCc1ccccc1)C(=O)Nc1ccccc1 (stereo unspecified),14.7,.,-7.4,2.2,-1.9,-1.6
BrC(=C\c1ccccc1)/C=N/Nc1nc(N2CCOCC2)nc(N2CCOCC2)n1,-22.0,86.0*,5.1,-9.7,-3.1,-38.5
O=C(NCCc1ccc(C(F)(F)F)cc1)c1ccc(Cl)nc1,-9.0,.,-4.2,0.0,5.5,5.0
COc1cccc(CNC(=O)CCC2CCCN(Cc3cc4ccccc4o3)C2)c1 (stereo unspecified),4.0,79.5*,8.2,7.2,3.0,62.2*
CCC1(C)Cc2ccccc2-c2c1c(=O)n(-c1ccc(C)cc1)c1nnnn21 (stereo unspecified),-14.8,-2.2,26.2,-1.5,2.3,21.2
O=C(O)CC/C(=C\c1cc([N+](=O)[O-])ccc1Cl)c1nc2ccccc2s1,.,-0.6,4.0,29.8,-1.6,2.4
COCC(C)NC(=O)CSc1nc2ccccc2c(=O)n1CCc1ccc(S(N)(=O)=O)cc1 (stereo unspecified),13.9,.,-27.1,-0.1,.,-14.4
O=C(CN1CCOCC1)NNC(=O)c1ccc(Cl)cc1,-19.1,.,-21.4,.,1.5,.
Clc1ccccc1CN(Cc1ccccc1)C(c1cccs1)c1nnnn1C1CCCC1 (stereo unspecified),-6.4,59.9*,24.3,-2.2,8.7,35.2
CC(C)c1ccc2c(c1)C(c1cccs1)=NNC(c1ccncc1)=N2,25.5,43.9,-2.5,4.1,7.2,35.9
CCCCC(CC)C(=O)Oc1ccc(O)c(C(C)(C)C)c1 (stereo unspecified),-11.3,36.8,-5.7,61.0*,12.8,-8.8
O=C(CCNC(=O)c1ccc(Cl)cc1)NCC(c1ccco1)N1CCCCC1 (stereo unspecified),14.6,.,-10.7,-2.8,1.0,7.4
